Source: article PMC7304851 (Journal for Immunotherapy of Cancer, 2020)
“Also recorded” adds a separate entry of the source.

Legend:
macrophage infiltration = details: preclinical models; cited from earlier work
[1] = system: relapsed or refractory classical Hodgkin’s lymphoma; details: cited from earlier work
[2] = system: Pan02 pancreatic syngeneic tumor model; assay: Preclinical FDG-PET, Pan02 model; type: in vivo, mouse; details: data not shown
[3] = system: immune-cell infiltration in tumor; assay: Paired tumor biopsies: immunohistochemistry and TLDA gene expression; type: in vivo, human
[4] = system: 4T1 breast syngeneic tumor model; assay: Preclinical FDG-PET, 4T1 model; type: in vivo, mouse; details: 4T1 breast model, data not shown
FDG-avid tumor lesions = assay: 18FDG-PET metabolic response; type: in vivo, human
advanced tumors = assay: Tumor response by irRECIST, survival and treatment duration; type: in vivo, human
[5] = system: mouse syngeneic tumor models; details: dependent on myeloid cells and CD8+ T cells; cited from earlier work
[6] = system: EP4-regulated genes and immune-related circulating factors; assay: Blood gene expression, serum cytokines/chemokines, flow cytometry; type: in vivo, human
Method in brief: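 Patients with advanced tumors took oral drug once daily (125–750 mg) in 21-day cycles. mRNA isolated from blood was profiled on a 92-gene TaqMan Low Density Array panel. Serum/plasma levels of 36 immune-related circulating factors were measured by proteomics, ELISA and Meso Scale Discovery multiplex. Blood immune subsets were assessed by eight-color flow cytometry. Cycle 1 day 15 was compared with baseline by paired t-test.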

[7] = Clinical pharmacokinetics in plasma; type: in vivo, human
[8] = Phase 1 safety and tolerability; type: in vivo, human
[9] = system: primary human peripheral blood mononuclear cells (PBMCs); assay: EP4 agonist in PBMCs, TNF-α and CXCL10 by RT-PCR; type: cell-based; details: PBMCs from healthy donors incubated with EP4 agonist
[10] = blood, on treatment versus baseline
[11] = cycle 1 day 15 compared with baseline
[12] = all patients, combined incidence

CN(C)CC(=O)N1CCC(c2ccc(NC(=O)c3nc(C#N)c[nH]3)c(C3=CCCCC3)c2)CC1 [JNJ-28312141]
macrophage infiltration (macrophage infiltration): substantially decreased macrophage infiltration

CC1(C)CC=C(c2nc(C3CC(C)(C)OC(C)(C)C3)ccc2NC(=O)c2nc(C#N)c[nH]2)CC1 [JNJ-40346527]
objective response rate ([1]; 1/21 patients had complete response): 5%
patients who achieved stable disease ([1]; 11/21 patients): 55%

C[C@H](NC(=O)c1c(C(F)F)nn(C)c1Oc1cccc(C(F)(F)F)c1)c1ccc(C(=O)O)cc1 [E7046]
FDG-PET signal compared with vehicle treatment [2]: decreased the FDG-PET signal
tumor gene expression of TNF-α and CXCL10 ([3]; 10 paired biopsies, without reaching statistical significance): upregulation
increase in expression of CXCL10 in the tumor ([3]; individual patient case): ~ 20%
increase in percentage of CD8+ T cells in the tumor ([3]; individual patient case): 31%
CD3+ and CD8+ T cells in tumor tissues (immunohistochemistry) ([3]; paired biopsies of 11 patients, baseline to cycle 2 day 1): significant increase
FDG-PET signal compared with vehicle treatment [4]: decreased the FDG-PET signal
patients with partial metabolic response (18FDG-PET) (FDG-avid tumor lesions; 15 evaluable patients (3/15), SUVmax reduction ≥25%): 20%
FDG-PET signal reduction (partial metabolic response) (FDG-avid tumor lesions; individual patient case): 31%
duration of treatment of the three patients with partial metabolic responses (FDG-avid tumor lesions; longest among all patients): 145 to 208 days
best response of stable disease, number of patients (advanced tumors; 125 mg): 2
patients with best response of durable stable disease for ≥18 weeks (advanced tumors; 125 mg (n=2/8)): 25%
best response of stable disease, number of patients (advanced tumors; 250 mg): 2
patients with best response of durable stable disease for ≥18 weeks (advanced tumors; 250 mg (n=2/8)): 25%
best response of stable disease, number of patients (advanced tumors; 750 mg): 3
patients with longer duration of treatment on E7046 compared with most recent prior anticancer therapy (advanced tumors; 10 patients of 30): 33%
disease control rate (advanced tumors; all patients (n=30)): 23%
objective responses by irRECIST (advanced tumors; all patients (n=30)): no objective responses
patients with best response of stable disease (irRECIST) (advanced tumors; all patients (n=30)): 23%
median duration of treatment (advanced tumors; all patients, range: 1.1–30): 5.9 weeks
growth of multiple mouse syngeneic tumor models [5]: inhibited the growth
circulating gene expression of CD274 (PD-L1) and PDCD1LG2 (PD-L2) [6, 10]: increased expression
circulating gene expression of EOMES, PTGER4 and IDO1 [6, 10]: decreased expression
number of genes modulated in blood out of a 92-immune-gene panel [6, 11]: 16
number of serum cytokines and chemokines modulated out of a panel of 36 [6, 11]: 14
serum level of CXCL10 ([6]; cycle 1 day 15 compared with baseline, p=0.0015): significantly upregulated
serum level of CCL5 ([6]; cycle 1 day 15 compared with baseline, p=0.0292): significantly upregulated
major immune cell subsets in the blood (T cells, B cells, natural killer cells, MDSC) ([6]; eight-color flow cytometry, data not shown): no significant changes
exposure versus dose ([7]; 125 to 750 mg): dose proportional up to 500 mg, with no incremental increase at 750 mg
Free E7046 concentration versus Ki of EP4 inhibition ([7]; all four doses, cycle 1 day 8): reached or exceeded the preclinical Ki value
accumulation on multiple dosing ([7]; daily oral dosing): twofold to threefold
time to maximum drug concentration ([7]; postdose, across all doses): ~ 2 hours
TEAE incidence diarrhea ([8]; 750 mg dose cohort): 42.9%
TEAE incidence fatigue ([8]; 750 mg dose cohort): 42.9%
TEAE incidence nausea ([8]; 750 mg dose cohort): 42.9%
Dose-limiting toxicities (DLTs) ([8]; 125, 250, 500 and 750 mg orally once daily, cycle 1): No dose-limiting toxicities were observed; also recorded: no DLTs observed; also recorded: No DLTs were reported
Maximum tolerated dose (MTD) ([8]; 125 to 750 mg orally once daily): not reached
fatal treatment-related TEAE ([8]; all patients): No patients experienced a fatal treatment-related TEAE
patients who discontinued treatment due to TEAEs ([8]; all patients): 17%
patients with grade ≥3 treatment-related TEAEs ([8]; all patients): 10%
patients with treatment-related SAEs ([8]; all patients (3/30)): 10%
patients with at least 1 TEAE ([8]; all patients (n=30)): 93%
TEAE (all grades) diarrhea [8, 12]: 33.3%
TEAE (all grades) fatigue [8, 12]: 36.7%
TEAE (all grades) nausea [8, 12]: 30%

CCCCC[C@H](O)/C=C/[C@H]1[C@H](O)CC(=O)[C@@H]1CCCCCCCO [PGE1-OH]
expression of TNF-α and CXCL10 [9]: dose-dependent down-regulation; also recorded: dose-dependently suppressed
